Screens deposited in PubChem BioAssay by several laboratories.
This is a sample that favours compounds with a hit; in the whole collection about 2.9% have one here.
HSP90 refold inh – inhibitors of HSP90 luciferase refolding in rabbit reticulocyte lysate; luciferase refolding luminescence, 3 h; inhibition, % at 5.6 µM; 290,000 compounds, 0.91% hits;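 active = inhibition above the screen-wide mean plus 3 SD, computed separately per campaign, cut at about 16% in these data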;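 also: 0% = DMSO wells and 100% = 60 µM geldanamycin wells; inhibitors lower the luminescence because luciferase stays unfolded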
SENP6 inh – blocks the human protease SENP6; Q9GZR1; Recombinant SENP6 catalytic domain, aminoluciferin luminescence; inhibition, % at 10 µM; 330,000 compounds, 1.8% hits; AID 2599;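 active = inhibition above about 50% at the single tested dose, limit read from the data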;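 also: plate controls were DMSO wells with enzyme for no effect and DMSO wells lacking enzyme for full effect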
SENP8 block-1 – blocks the human protease SENP8. 330,000 compounds, 1.2% hits. Q96LD8. purified SENP8, Z-RLRGG-aminoluciferin cleavage, luminescence. inhibition, % at 10 µM. AID 2540; in the data active = inhibition above about 50%
SENP7 block – blocks the human protease SENP7; Q9BQF6; recombinant SENP7, Z-RLRGG-aminoluciferin luminescence, 40 min; inhibition, % at 5 µM; 330,000 compounds, 1.5% hits;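 active = inhibition above about 50% at the single test dose, limit read from the data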;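 also: plate controls were DMSO with enzyme for no effect and no enzyme buffer wells for full effect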
Target sequence (Q9BQF6 706-1050 limits assumed): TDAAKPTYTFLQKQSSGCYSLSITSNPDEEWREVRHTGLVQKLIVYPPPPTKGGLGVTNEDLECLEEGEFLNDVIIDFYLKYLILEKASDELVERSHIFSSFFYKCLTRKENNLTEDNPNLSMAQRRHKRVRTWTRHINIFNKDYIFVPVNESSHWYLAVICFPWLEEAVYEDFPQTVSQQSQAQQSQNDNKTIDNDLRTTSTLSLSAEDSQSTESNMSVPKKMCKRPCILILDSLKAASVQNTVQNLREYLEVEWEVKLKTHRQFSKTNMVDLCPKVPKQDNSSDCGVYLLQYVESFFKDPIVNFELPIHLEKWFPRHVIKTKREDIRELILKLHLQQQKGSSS
SENP1 inh – inhibitors of human SENP1 SUMO protease catalytic domain | Q9P0U3 | recombinant SENP1 catalytic domain, CyPet-SUMO1-YPet FRET cleavage | inhibition, % at 10 µM | 360,000 compounds, 0.21% hits | AID 624204;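 active = inhibition at least 30% at 10 µM, raw YFP signal under a set limit, fluorescence ratio 0.5 to 1.5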;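 also: 0% = enzyme with DMSO and 100% = no enzyme wells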
Target sequence (Q9P0U3 419-644 limits assumed): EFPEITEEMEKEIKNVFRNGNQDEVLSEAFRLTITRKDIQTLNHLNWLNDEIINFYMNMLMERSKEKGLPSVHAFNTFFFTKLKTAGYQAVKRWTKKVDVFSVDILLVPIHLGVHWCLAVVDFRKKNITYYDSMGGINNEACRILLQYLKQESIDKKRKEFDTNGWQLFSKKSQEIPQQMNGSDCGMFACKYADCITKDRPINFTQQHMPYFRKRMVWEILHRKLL
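material = recombinant human SENP1 catalytic domain, His6-tagged | quantity = 20 pM enzyme | reagent = 25 nM SUMO1 FRET substrate | compound dosing = 10 µM single point, 0.5% DMSO | timing = 50 min enzyme reaction, room temperature, light-protected | detection = FRET, CFP and YFP emission | control set = no-enzyme low, enzyme-DMSO high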
SENP8 block-2 – inhibitors of human SENP8 protease. inhibition, % at 20 µM. recombinant SENP8, Nedd8 substrate fluorescence. Q96LD8. 360,000 compounds, 0.64% hits; in the data active = inhibition mostly above about 40%, no sharp cut-off; inactive = mostly below about 27%
Starred values were filed as active, the others as inactive; i = inactive; x = no result given.

SMILES	HSP90 refold inh	SENP6 inh	SENP8 block-1	SENP7 block	SENP1 inh	SENP8 block-2
Cc1ccc(N=Nc2ccc(O)c3ncccc23)cc1	4	x	x	x	1	43*
Cc1cc2c(=Cc3ccc(N(C)C)cc3)c3ccccc3n2[n+]1C	x	x	x	x	41*	43*
Cc1ccc(NC(=O)n2ncc3c(C)cccc32)c(C)c1	-2	-10	-12	0	4	15
O=C(N=C1SC2CS(=O)(=O)CC2N1Cc1ccccc1)C1CC1 (stereo not given)	x	x	x	x	1	3
O=C(CSc1nnc(NC(=O)c2ccccc2Cl)s1)Nc1ccc2c(c1)oc1ccccc12	-7	37	32	82*	x	x
CCCCS/C(N)=N/N=C/c1ccccc1O	-7	-7	0	0	1	-11
O=C1c2ccccc2-c2cccnc21	-1	2	-3	-4	0	14
C#CCOCCOCCOCCNc1nc(N2CCN(C(=O)C(Cc3cc4ccccc4[nH]3)n3cc(C(N)Cc4ccc(O)cc4)nn3)CC2)nc(N2CCN(C(=O)C(Cc3cc4ccccc4[nH]3)n3cc(C(N)Cc4ccc(O)cc4)nn3)CC2)n1 (stereo not given)	23*	x	x	x	x	x
Fc1ccc(CSc2nc3ncccc3[nH]2)cc1	1	33	6	48	-1	9
N#C/C(=N\Nc1ccccc1Cl)C(=O)c1ccccc1	1	21	-6	1	3	37
N/C(=N\OC(=O)COc1ccc(Cl)cc1Cl)c1ccccn1	13	73*	87*	90*	2	8
O=C(O)C1Nc2c(O)cc(Cl)c([N+](=O)[O-])c2C2C=CCC12 (stereo not given)	-1	-34	8	9	15	46*
COc1ccccc1N=Nc1ccc(O)c2ncccc12	12	65*	47	25	21	87*
CN1CCC(=NNC(=O)C(=O)NC2CCCCC2)CC1	5	-16	-2	5	-1	7
C/C(=N/Nc1nc(-c2ccccc2F)nc2ccccc12)c1ccccc1O	7	-7	-3	-9	74*	23
Cc1cc(NC(=O)Nc2cccc(Cl)c2)no1	x	x	x	x	0	10
O=S(=O)(O)c1cc(O)c2c(O)c(N=Nc3cc(Cl)ccc3O)c(S(=O)(=O)O)cc2c1	-1	28	20	10	-1	30
CC(C)c1cc2c(c(O)c1O)[C@@]13CCCC(C)(C)C1CC2OC3=O (stereo not given in full)	2	3	-5	5	-2	1
O=C1C=C(Nc2cccnc2)c2ccccc2C1=O	x	x	x	x	3	91*
CN(C)CCCN(C(=O)c1ccc(S(=O)(=O)N2CCc3ccccc32)cc1)c1nc2ccc(Cl)cc2s1	16*	-19	-4	-12	2	11
Cc1cc(C(=O)N/N=C/c2cc(N=Nc3ccccc3)ccc2O)n[nH]1	1	x	x	x	3	41*
Cc1c(N2C(=O)c3ccccc3C2(O)c2ccccc2)c(=O)n(-c2ccccc2)n1C (stereo not given)	-3	95*	-2	-1	3	5
COc1ccc(C(=O)O/N=C(/c2ccccc2)c2ccncc2)cc1	-1	-5	-8	-1	6	12
CCOc1ccc2c(c1)-c1c(ssc1=S)C(C)(C)N2C	3	-5	-5	-6	3	47*
C=CCN1C(=O)/C(=C\C=C2\N(C)c3ccccc3C2(C)C)SC1=S	0	12	-4	8	80	56*
SMILES	HSP90 refold inh	SENP6 inh	SENP8 block-1	SENP7 block	SENP1 inh	SENP8 block-2
COc1ccc(C(C)=O)cc1Cn1cnc2c(cnn2C)c1=O	2	-18	-2	0	1	20
CC1CCCN(CCCNC(=O)c2nn(C)c3c2CSc2ccccc2-3)C1 (stereo not given)	1	-2	1	-17	1	16
O=C(c1ccccc1)c1ccc(O)cc1O	3	4	-7	8	54*	20
CN(C)c1ccc(/C=C/C(=O)c2ccc(O)cc2)cc1	x	x	x	x	-26	-434
Cn1nccc1C(=O)N/N=C/c1cccnc1	3	-13	61*	9	0	15
CCCn1c(SCC(=O)c2cc(C)n(-c3cc(C)on3)c2C)n[nH]c1=O	x	-8	3	-3	0	-5
CCOc1ccc(Oc2ccc(C(F)(F)F)cc2N)cc1	-3	-17	-2	4	2	5
Cc1coc2c1C(=O)C(=O)c1c-2ccc2c1CCCC2(C)C	2	45	-4	7	4	61*
Cc1ccc2nc(-c3cc(N)cc(N)c3)oc2c1	15	25	16	11	-23	-324
COC(=O)c1ccc(NC(=O)CCS(=O)(=O)c2ccc3c(c2)NC(=O)C(C)S3)cc1 (stereo not given)	-5	-4	-2	-1	1	10
O=C1OC2(CCCCC2)OC(=O)C1=CNc1ccc2c(c1)OCO2	3	1	-2	1	-1	-58
CCc1ccc(S(=O)(=O)/N=C2\C=C(NS(=O)(=O)c3ccccc3)C(=O)c3ccccc32)cc1	2	5	3	16	1	70*
CC(C)C(NC(=O)c1ccccc1Br)c1ccccc1 (stereo not given)	2	13	-3	12	3	5
CN1C(=S)N(c2cccnc2)C(=O)/C1=C\c1ccc(C(C)(C)C)cc1	-1	-5	-4	-9	-3	1
O=C(NC(=S)NNC(=O)c1ccccc1O)c1ccco1	6	x	x	x	1	3
COc1ccc(N=Nc2cc(OC)c(N)cc2OC)cc1	x	x	x	x	6	42*
CC(C)(C)c1nnc(NS(=O)(=O)c2cc(Cl)ccc2Cl)s1	-1	-3	5	-6	-23	6
CC(C)OC(=O)c1ccc(COC(=O)c2cnccn2)cc1	0	59*	42	69*	2	4
Cc1nonc1C(=O)N/N=C/c1ccc(O)c(O)c1	-1	97*	96*	99*	3	15
Cc1ccc(NC(=O)CCCCCN2C(=O)[C@@H]3Cc4ccccc4CN3C2=O)c(C)c1	3	5	0	-10	-1	5
O=C1c2c(O)ccc(O)c2C(=O)c2c(NCCNCCO)ccc(NCCNCCO)c21	x	13	17	15	1	51*
CCOc1ccc2nc(N3C(=O)/C(=C/c4ccc(Cl)cc4)NC3=S)sc2c1	-3	x	x	x	33*	15
CCOc1cc(C(=O)Nc2cc(C)on2)cc(OCC)c1OCC	-3	-2	-2	-7	-1	10
O=C(Nc1nc2ccsc2c(=O)s1)c1ccc(Cl)cc1	-4	95*	94*	100*	-29	-113
CC(=O)Nc1cc(-c2ccccc2CN(C)C)cn2c(-c3ccc(F)c(Cl)c3)cnc12	x	x	x	x	0	-297
Cc1ccc(CNC(=O)C2CCC(=O)N(C3CCCC3)C2)c(F)c1F (stereo not given)	0	9	-1	6	3	5
N#CC(C#N)=NNc1ccc(S(=O)(=O)N2CCCCC2)cc1	5	17	3	-1	2	47*
N#C/C(=C\c1ccc(O)c(O)c1)C(=O)Nc1ccccc1	x	79*	71*	47	-34	-6
